In ChEMBL document CHEMBL4346661, “Design, synthesis and evaluation of novel diaryl-1,5-diazoles derivatives bearing morpholine as potent dual COX-2/5-LOX inhibitors and antitumor agents” (Eur J Med Chem, 2019):
Calls of active or inactive are those of the source. The calls are words filed in the database; no cut-off is given here.

Tests used:
B16-F10 [1] = assay: Antiproliferative activity against mouse B16F10 cells incubated for 48 hrs by MTT assay; format: functional, cell-based; conditions: B16-F10, 48 h
Method in brief: (§1)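 MTT assay on F10 (murine melanoma), HeLa, A549, MCF-7 and 293T (human renal epithelium) cells. IC50 given as mean ± SD of three independent experiments.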

A549 = assay: Antiproliferative activity against human A549 cells incubated for 48 hrs by MTT assay; format: functional, cell-based; conditions: A549, 48 h; method in brief: as §1
HeLa = assay: Antiproliferative activity against human HeLa cells incubated for 48 hrs by MTT assay; format: functional, cell-based; method in brief: as §1
[2] = target: Prostaglandin G/H synthase 1 (Homo sapiens, UniProt P23219); assay: Inhibition of COX1 (unknown origin) using arachidonic acid as substrate incubated for 10 mins by Ellman's reagent based COX-1/COX-2 ELISA assay
Chain of Prostaglandin G/H synthase 1 (P23219 whole entry): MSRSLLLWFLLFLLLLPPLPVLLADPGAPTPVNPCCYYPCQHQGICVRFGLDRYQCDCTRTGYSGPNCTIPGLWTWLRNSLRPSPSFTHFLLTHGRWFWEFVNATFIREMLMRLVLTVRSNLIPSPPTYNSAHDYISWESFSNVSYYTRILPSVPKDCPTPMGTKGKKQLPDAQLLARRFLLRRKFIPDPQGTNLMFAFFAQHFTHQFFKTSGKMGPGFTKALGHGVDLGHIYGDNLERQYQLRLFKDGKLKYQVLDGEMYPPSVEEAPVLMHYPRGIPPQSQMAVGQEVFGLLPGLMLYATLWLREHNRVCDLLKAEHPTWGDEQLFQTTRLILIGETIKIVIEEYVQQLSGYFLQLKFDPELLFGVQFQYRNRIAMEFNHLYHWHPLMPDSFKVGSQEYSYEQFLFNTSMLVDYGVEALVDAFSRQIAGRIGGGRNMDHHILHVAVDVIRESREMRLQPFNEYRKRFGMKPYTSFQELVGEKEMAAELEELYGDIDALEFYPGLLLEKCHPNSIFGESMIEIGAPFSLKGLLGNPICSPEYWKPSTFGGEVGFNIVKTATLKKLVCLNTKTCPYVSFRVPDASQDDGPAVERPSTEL

[3] = Inhibition of 5-LOX assessed as calcium ionophore A23187-stimulated LTB4 production preincubated for 30 mins followed by calcium ionophore A23187 addition and measured after 30 mins by ELISA
Homo sapiens = organism: Homo sapiens; assay: Selectivity index, ratio of IC50 for COX1 (unknown origin) to IC50 for COX2 (unknown origin)
Method in brief: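 Ratio of COX-1 IC50 to COX-2 IC50, from human COX-1 and human COX-2 inhibitor screening assay kits. Each IC50 is the concentration giving 50% enzyme inhibition, taken as the mean of four determinations.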

HEK-293T = assay: Antiproliferative activity against human 293T cells incubated for 48 hrs by MTT assay; format: cell-based; method in brief: as §1
MCF7 = assay: Antiproliferative activity against human MCF7 cells incubated for 48 hrs by MTT assay; format: functional, cell-based; conditions: MCF7, 48 h; method in brief: as §1
[4] = target: T1, Prostaglandin G/H synthase 2 (Homo sapiens, UniProt P35354); assay: Inhibition of COX2 (unknown origin) using arachidonic acid as substrate incubated for 10 mins by Ellman's reagent based COX-1/COX-2 ELISA assay
T1 sequence (P35354 whole entry): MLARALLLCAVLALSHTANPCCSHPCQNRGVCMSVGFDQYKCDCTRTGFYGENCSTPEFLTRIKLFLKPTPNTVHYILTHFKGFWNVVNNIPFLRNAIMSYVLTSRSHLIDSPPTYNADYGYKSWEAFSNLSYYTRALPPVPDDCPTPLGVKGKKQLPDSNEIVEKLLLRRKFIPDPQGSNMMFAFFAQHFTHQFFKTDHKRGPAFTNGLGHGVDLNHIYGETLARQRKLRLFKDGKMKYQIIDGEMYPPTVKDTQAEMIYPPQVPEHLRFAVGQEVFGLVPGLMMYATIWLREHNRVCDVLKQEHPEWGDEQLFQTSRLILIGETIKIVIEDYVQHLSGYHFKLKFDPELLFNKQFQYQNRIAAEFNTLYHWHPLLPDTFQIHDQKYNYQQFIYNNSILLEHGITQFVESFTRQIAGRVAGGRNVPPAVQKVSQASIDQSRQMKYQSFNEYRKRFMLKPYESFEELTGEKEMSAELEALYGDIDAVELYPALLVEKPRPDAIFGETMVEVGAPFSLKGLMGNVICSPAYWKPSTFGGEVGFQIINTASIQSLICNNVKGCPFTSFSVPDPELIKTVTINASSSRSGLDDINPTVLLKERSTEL

B16-F10 [5] = assay: Inhibition of LPS-induced PGE2 production in mouse B16F10 cells at 6.25 uM incubated for 24 hrs by enzyme immunoassay; format: functional, cell-based
Method in brief: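 F10 cells treated for 24 h alongside LPS (1 µg/ml), test agent at 6.25 µM. Supernatant collected by centrifugation and PGE2 measured with a PGE2 enzyme immunoassay (ELISA) kit. Mean ± SD of three independent experiments.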

B16-F10 [6] = assay: Antitumor activity against mouse B16F10 cells implanted in nude mouse assessed as decrease in tumor weight at 20 mg/kg, ip administered once per 2 days for 14 days by caliper method relative to control; format: functional, organism-based
Method in brief: (§2)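 Nude mice were given 5×10^6 F10 cells subcutaneously in the right flank. At about 100 mm3, 24 mice were randomized into four groups of vehicle or compound. Dosing was intraperitoneal every two days for two weeks. Tumor volume was recorded every other day. Tumors were excised and weighed after the last treatment, and body weight was monitored.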

B16-F10 [7] = assay: Antitumor activity against mouse B16F10 cells implanted in nude mouse assessed as reduction in tumor size at 20 mg/kg, ip administered once per 2 days for 14 days by caliper method; format: functional; method in brief: as §2

IC50 (B16-F10 [1])	IC50 (A549)	IC50 (HeLa)	IC50 [2]	IC50 [3]	Ratio IC50 (Homo sapiens)	IC50 (MCF7)	IC50 [4]	Compound	IC50 (HEK-293T)	inhibition (B16-F10 [5])	Activity (B16-F10 [6])	Activity (B16-F10 [7])
13.9 µM	15.4 µM	14.8 µM	29.4 µM	0.87 µM	140	12.5 µM	0.21 to 0.22 µM	NS(=O)(=O)c1ccc(-n2nc(C(=O)N3CCSCC3)cc2-c2cccc(Cl)c2)cc1	191 µM			
13.3 µM	11 µM					12.6 µM		Cc1ccc(-c2cc(C(F)(F)F)nn2-c2ccc(S(N)(=O)=O)cc2)cc1 [CELECOXIB]	97.9 µM	Active	Active	978.35 mm3
14.4 µM	15.2 µM	29.8 µM	28.5 µM	0.75 µM	136	14.7 µM	0.21 µM	NS(=O)(=O)c1ccc(-n2nc(C(=O)OCCCN3CCOCC3)cc2-c2ccc(C(F)(F)F)cc2)cc1	179 µM			
20.8 µM	19.6 µM	21.6 µM		0.93 µM		16 µM	2.01 µM	COc1ccc(-c2cc(C(=O)N3CCOCC3)nn2-c2ccc(S(N)(=O)=O)cc2)cc1	207 µM			
30.1 µM	25.7 µM	51.3 µM		2.01 µM		18.9 µM	0.23 µM	NS(=O)(=O)c1ccc(-n2nc(C(=O)N3CCOCC3)cc2-c2cccc(F)c2)cc1	180 µM			
21.5 µM	27.8 µM	24.6 µM		0.81 µM		16.7 µM	0.19 µM	NS(=O)(=O)c1ccc(-n2nc(C(=O)OCCN3CCOCC3)cc2-c2ccc(C(F)(F)F)cc2)cc1	148 µM			
32.3 µM	> 100 µM	21.6 µM		0.97 µM		16.5 µM	0.97 µM	CCOc1ccc(-c2cc(C(=O)N3CCSCC3)nn2-c2ccc(S(N)(=O)=O)cc2)cc1	169 µM			
14.6 µM	24.6 µM	17.9 µM		1.33 µM		15.8 µM	0.24 µM	NS(=O)(=O)c1ccc(-n2nc(C(=O)N3CCOCC3)cc2-c2cccc(Cl)c2)cc1	114 µM			
8.16 µM	10.2 µM	9.94 µM	30.8 µM	0.71 µM	162	9.25 µM	0.19 µM	NS(=O)(=O)c1ccc(-n2nc(C(=O)N3CCSCC3)cc2-c2ccc(C(F)(F)F)cc2)cc1	136 µM			
